Assay results from ChEMBL document CHEMBL1154990, “Three new cytochalasins produced by an endophytic fungus in the genus Rhinocladiella” (2000).

How the values were obtained:
SW-620 = test: Cytotoxicity against human SW620 cells after 72 hrs; type: functional
Outline: (§1)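 Cells seeded at 2.5×10^4 cells/mL (150 μL per well) and preincubated ~24 h at 37 °C, 5% CO₂. Compounds dissolved at 1.0 mg/mL in MeOH (stock), 50 μL added, then serially diluted 4-fold for eight concentrations. After 72 h further incubation, cells fixed with HBSS–formaldehyde–water (1:1:8) for 10 min. Stained with 0.0075% crystal violet for 15 min. Concentration giving total cell kill (IC100) read.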

HCT-116 = test: Cytotoxicity against human HCT116 cells after 72 hrs; type: functional; outline: as §1
[1] = Cytotoxicity against human A2780S cells after 72 hrs; type: functional, A2780; outline: as §1

| SMILES | IC100 (SW-620) [µg/mL] | IC100 (HCT-116) [µg/mL] | IC100 [1] [µg/mL] |
| --- | --- | --- | --- |
| CC1/C=C/C(=O)O[C@@]23C(=O)N[C@@H](Cc4ccccc4)[C@@H]2[C@H](C)[C@@]2(C)O[C@H]2[C@@H]3/C=C/CC(C)C1O (stereo partly specified) | 15.6 | 3.91 | 3.91 |
| CC1CCC(=O)O[C@@]23C(=O)N[C@@H](Cc4ccccc4)[C@@H]2[C@H](C)[C@@]2(C)O[C@H]2[C@@H]3/C=C/CC(C)(O)C1=O (stereo partly specified) | 62.5 | 15.6 | 15.6 |
| CC1CCC(=O)O[C@@]23C(=O)N[C@@H](Cc4ccccc4)[C@@H]2[C@H](C)[C@@]2(C)O[C@H]2[C@@H]3/C=C/CC(CO)C1=O (stereo partly specified) | – | 15.6 | 3.91 |
| C[C@H]1C/C=C/[C@H]2[C@@H]3O[C@]3(C)[C@@H](C)[C@H]3[C@H](Cc4ccccc4)NC(=O)[C@]32OC(=O)O/C=C/[C@@](C)(O)C1=O [CYTOCHALASIN E] | 0.977 | 0.244 | <0.0153 |
